{"source": "ChEMBL document CHEMBL1143168", "about": "“Conformational preferences of natural and C3-modified epothilones in aqueous solution” (J Med Chem, 2008)", "key": {"[1]": {"system": "MCF7", "assay": "Antiproliferative activity against human MCF7 cells after 72 hrs by methylene blue staining", "format": "functional, cell-based", "details": "MCF7, 72 h", "outline": "(§1)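 Human cancer cell lines exposed to compound for 72 h. Cells then fixed and total protein quantified by methylene blue staining. IC50 taken as concentration giving 50% growth inhibition.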"}, "[2]": {"assay": "Antiproliferative activity against human PC3M cells after 72 hrs by methylene blue staining", "format": "functional, cell-based", "details": "PC-3M", "outline": "as §1"}, "[3]": {"system": "HCT-116", "assay": "Antiproliferative activity against human HCT116 cells after 72 hrs by methylene blue staining", "format": "functional, cell-based", "details": "HCT-116, 72 h", "outline": "as §1"}, "[4]": {"assay": "Induction of pig brain alpha-beta-tubulin polymerization", "set-up": "species or system Sus scrofa", "outline": "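Porcine brain tubulin at 10 µM. Polymerization followed by turbidity at 340 nm until a stable A340 plateau (equilibrium between soluble and polymerized tubulin). EC50 is the concentration inducing 50% of the maximum achievable polymerization. The maximum is the plateau beyond which higher compound concentration gives no further A340 increase.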"}}}
{"smiles": "C/C(=C\\c1csc(C)n1)[C@@H]1C[C@@H]2O[C@@H]2CCC[C@H](C)[C@H](O)[C@@H](C)C(=O)C(C)(C)/C=C/C(=O)O1", "note": "[3-DEOXY-2,3-DIDEHYDRO-EPO A]", "values": [{"measurement": "IC50", "setting": "[1]", "result": 8.7, "unit": "nM"}, {"measurement": "IC50", "setting": "[2]", "result": 24.8, "unit": "nM"}, {"measurement": "IC50", "setting": "[3]", "result": 16.2, "unit": "nM"}, {"measurement": "EC50", "setting": "[4]", "result": 4800, "unit": "nM"}]}
{"smiles": "C/C(=C\\c1csc(C)n1)[C@@H]1C[C@@H]2O[C@@H]2CCC[C@H](C)[C@H](O)[C@@H](C)C(=O)C(C)(C)[C@@H](O)CC(=O)O1", "note": "[EPOTHILONE A]", "values": [{"measurement": "IC50", "setting": "[1]", "result": 2.9, "unit": "nM"}, {"measurement": "IC50", "setting": "[2]", "result": 6.4, "unit": "nM"}, {"measurement": "IC50", "setting": "[3]", "result": 2.8, "unit": "nM"}, {"measurement": "EC50", "setting": "[4]", "result": 4600, "unit": "nM"}]}
{"smiles": "C/C(=C\\c1csc(C)n1)[C@@H]1C[C@@H]2O[C@@H]2CCC[C@H](C)[C@H](O)[C@@H](C)C(=O)C(C)(C)CCC(=O)O1", "note": "[3-DEOXY-EPO A]", "values": [{"measurement": "IC50", "setting": "[1]", "result": 58.4, "unit": "nM"}, {"measurement": "IC50", "setting": "[2]", "result": 79, "unit": "nM"}, {"measurement": "IC50", "setting": "[3]", "result": 84.4, "unit": "nM"}, {"measurement": "EC50", "setting": "[4]", "result": 5600, "unit": "nM"}]}
